Laboratory results: ChEMBL document CHEMBL2203122 (J Med Chem, 2012)

Columns and labels:
Rattus norvegicus [1] = test: Inhibition of cocaine-induced conditioned place preference in rat assessed as time spent in the chamber at 300 mg/kg, ip administered 2.5 hrs prior to cocaine-challenge measured after 12 days for 15 mins (reference value: 7.1 +/- 0.6 mins); format: functional; conditions: route intraperitoneal
Rattus norvegicus [2] = test: Toxicity in Wistar albino rat assessed as mortality at 200 mg/kg, ip measured up to 3 weeks; format: organism-based; design: dose 200 mg/kg, route intraperitoneal; conditions: in vivo, 504 h
Summary of the method: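 Mixed-sex Wistar albino rats, 15 per group, dosed ip once daily with drug in 0.9% saline. Monitored for mortality, moribundity, clinical signs, feed intake and body weight. Animals in distress over 24 h were euthanized. Some received food supplements or ip fluids during the first 3 weeks.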

Rattus norvegicus [3] = test: Retinotoxicity in Wistar albino rat assessed as increase rod implicit time at 200 mg/kg, ip administered QD for 45 to 90 days relative to control; format: toxicity, organism-based; design: dose 200 mg/kg, route intraperitoneal; conditions: in vivo
Summary of the method: (§1)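 Wistar albino rats, 9 weeks old at the start and of both sexes, received one i.p. injection daily for 45 or 90 days. The dose was in 0.9% saline made fresh weekly, against a saline vehicle group. After a 5–7 day washout and at least 12 h of dark adaptation, pupils were dilated (tropicamide 1%, phenylephrine 10%). ERG was then recorded from both eyes under ketamine/xylazine.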

Rattus norvegicus [4] = test: Retinotoxicity in Wistar albino rat assessed as increase mesopic implicit time at 200 mg/kg, ip administered QD for 45 to 90 days relative to control; format: toxicity, organism-based; design: dose 200 mg/kg, route intraperitoneal; conditions: in vivo
Rattus norvegicus [5] = test: Retinotoxicity in Wistar albino rat assessed as increase cone implicit time at 200 mg/kg, ip administered QD for 45 to 90 days relative to control; format: toxicity, organism-based; design: dose 200 mg/kg, route intraperitoneal; conditions: in vivo; summary of the method: as §1
Rattus norvegicus [6] = test: Retinotoxicity in female Wistar albino rat assessed as reduction in 10 Hz flicker ERG at 200 mg/kg, ip administered QD for 45 days by electroretinogram analysis relative to control; format: toxicity, organism-based; design: dose 200 mg/kg, route intraperitoneal; conditions: in vivo, 1080 h
Rattus norvegicus [7] = test: Retinotoxicity in female Wistar albino rat assessed as reduction in 10 Hz flicker ERG at 200 mg/kg, ip administered QD for 90 days by electroretinogram analysis relative to control; format: toxicity, organism-based; design: dose 200 mg/kg, route intraperitoneal; conditions: in vivo, 2160 h
Rattus norvegicus [8] = test: Retinotoxicity in male Wistar albino rat assessed as reduction in 10 Hz flicker ERG at 200 mg/kg, ip administered QD for 45 days by electroretinogram analysis relative to control; format: toxicity, organism-based; design: dose 200 mg/kg, route intraperitoneal; conditions: in vivo, 1080 h
Rattus norvegicus [9] = test: Retinotoxicity in male Wistar albino rat assessed as reduction in 10 Hz flicker ERG at 200 mg/kg, ip administered QD for 90 days by electroretinogram analysis relative to control; format: toxicity, organism-based; design: dose 200 mg/kg, route intraperitoneal; conditions: in vivo, 2160 h

C=CC(N)CCC(=O)O (centres undefined) [VIGABATRIN]
Toxic: Activity (Rattus norvegicus [2]) | Activity (Rattus norvegicus [3]) | Activity (Rattus norvegicus [4]) | Activity (Rattus norvegicus [5]) | Activity (Rattus norvegicus [6]) | Activity (Rattus norvegicus [7]) | Activity (Rattus norvegicus [8]) | Activity (Rattus norvegicus [9])
7.9 min: Time (Rattus norvegicus [1])
